Bioassay records from PubChem BioAssay.
Compounds with a hit are over-represented: about 2.1% of the library has one in this group of screens.
STEP block – inhibitors of human striatal-enriched phosphatase STEP; AID 588621; recombinant STEP, OMFP fluorogenic substrate, fluorescence; inhibition, % at 20 µM; hit rate 0.25% among 360,000; P54829;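 active means inhibition at 20 µM, scaled per plate between control wells, above about 37%, limit read from the data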;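 further: 0% = DMSO with enzyme and substrate and 100% = substrate only without enzyme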
Target sequence (P54829 whole entry, looked up): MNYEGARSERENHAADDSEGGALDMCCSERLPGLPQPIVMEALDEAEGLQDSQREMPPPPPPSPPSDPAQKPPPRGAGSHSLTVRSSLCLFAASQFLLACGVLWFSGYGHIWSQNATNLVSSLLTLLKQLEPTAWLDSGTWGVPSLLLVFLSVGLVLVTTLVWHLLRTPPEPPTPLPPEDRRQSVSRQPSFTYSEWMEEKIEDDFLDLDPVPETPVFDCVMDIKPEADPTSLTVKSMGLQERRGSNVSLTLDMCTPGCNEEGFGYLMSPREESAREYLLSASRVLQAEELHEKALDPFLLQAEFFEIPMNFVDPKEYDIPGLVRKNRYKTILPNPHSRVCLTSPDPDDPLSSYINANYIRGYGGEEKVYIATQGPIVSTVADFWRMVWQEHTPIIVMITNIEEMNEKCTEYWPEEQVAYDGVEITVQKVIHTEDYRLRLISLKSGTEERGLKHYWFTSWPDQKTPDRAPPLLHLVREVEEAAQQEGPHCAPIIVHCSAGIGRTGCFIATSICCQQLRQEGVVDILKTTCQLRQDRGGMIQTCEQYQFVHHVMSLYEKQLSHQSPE
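Also added – OMFP at 25 µM · Test system – STEP tyrosine phosphatase · Technique – FITC-channel fluorescence of OMFP product · Schedule – 20 min at room temperature, dark · Evaluation – control-normalized % inhibition with plate pattern correction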
SUMO1 PPI mod – alters human SUMO1 binding to SIM partners; P63165; SUMO1 binding to a labelled peptide, TR-FRET, 1 h; inhibition, % at 20 µM; hit rate 0.33% among 360,000; in the data active means inhibition above about 37%
LMPTP block – blocks human LMPTP phosphatase | inhibition, % at 20 µM | P24666 | recombinant LMPTP-A, OMFP fluorogenic substrate, fluorescence intensity | hit rate 0.22% among 360,000;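 active means compounds that cut the enzyme signal by at least half of the control window in the single-dose screen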;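 further: plate controls were DMSO wells with enzyme plus substrate for no effect and substrate without enzyme for full effect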
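Assay system: LMPTP-A, protein tyrosine phosphatase of low molecular weight / Medium: pH 6.0 Bis-Tris buffer with DTT and Triton X-100 / Schedule: 50 min enzyme reaction at room temperature, protected from light / Measured by: endpoint fluorescence intensity from OMFP dephosphorylation / Read-out basis: % inhibition relative to no-enzyme and uninhibited control wells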
DNMT1 block – DNMT1 (human) enzyme inhibition; P26358; DNMT1 molecular beacon, Hinp1I cleavage, fluorescence; inhibition (reported as % activation of signal), % at 10 µM; hit rate 0.83% among 360,000; in the data active means inhibition above about 50%
GRK2 aptamer HTS – human GRK2 inhibition via aptamer displacement; P25098; bead flow cytometry, FAM-aptamer displacement from GRK2; inhibition of aptamer binding, % at 10 µM; hit rate 0.59% among 330,000; AID 488847;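 active means inhibition of aptamer binding above 40%, roughly 3 SD of noise, on plates passing a quality check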;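 further: median bead fluorescence of bound FAM aptamer so fluorescent compounds give negative values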
Scp-1 inhibitor – Scp-1 (human) phosphatase inhibition | Recombinant Scp1, phosphopeptide, malachite green phosphate absorbance | hit rate 0.88% among 340,000 | Q9GZU7 | inhibition, % at 20 µM | AID 493091;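 active means inhibition above about 50% at 20 µM, limit read from the data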;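 further: plate controls were DMSO wells with enzyme for no effect and wells lacking enzyme for full effect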
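Times: enzyme reaction 45 min at room temperature, colour 5 min, stabilisation 30 min. Material: SCP-1 catalytic fragment, aa 76-261. Medium: Acidic Tris acetate buffer with magnesium and detergent. Signal: colorimetric free-phosphate detection, absorbance 630 nm. Read-out basis: % inhibition of SCP-1 phosphate liberation. Reagent: Phosphorylated 17-residue peptide substrate.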
STEP inh conf – confirmation of human STEP phosphatase inhibitors | shares compounds with STEP block | recombinant STEP, OMFP fluorogenic substrate, fluorescence | inhibition, % at 20 µM | hit rate 32% among 520; call rule not given here;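 further: 0% = enzyme with substrate plus DMSO and 100% = substrate without enzyme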
* = called active by the depositor; x = no result shown.

SMILES	STEP block	SUMO1 PPI mod	LMPTP block	DNMT1 block	GRK2 aptamer HTS	Scp-1 inhibitor	STEP inh conf
COC(=O)CSc1nc(SC)nc2c1sc1nc(-c3ccco3)c3c(c12)CC(C)(C)OC3	-1	3	2	-2	x	3	x
NS(=O)(=O)c1ccc(NC(=S)N2CCN(Cc3ccc4c(c3)OCO4)CC2)cc1	92*	-1	-1	-1	0	-24	25
OC(c1cc(Cl)cc(Cl)c1)c1ncc(-c2cccc(F)c2)[nH]1 (stereo not given)	-2	0	2	0	x	x	x
COc1cc(C(=S)N2CCCCC2)ccc1O	98*	6	0	8	2	0	75*
Cc1cc(C)c2nc(-c3ccccn3)cc(C(=O)Nc3ccc(S(=O)(=O)Nc4onc(C)c4C)cc3)c2c1	41*	14	4	68*	6	28	72*
CCN1CCN(c2nc(C)nc3c2sc(=S)n3C)CC1	93*	1	3	-1	x	-4	-10
NC1=NC[C@H](Cc2ccccc2)N1CCc1cccc(F)c1	70*	74*	17	-35	0	9	17
COC(=O)CN1C(=O)COc2ccc(S(=O)(=O)N3CCCCC3)cc21	-2	-1	0	5	x	x	x
Nc1cc(S(=O)(=O)O)cc2ccc(S(=O)(=O)O)cc12	8	-1	-1	20	x	25	x
COC(=O)[C@@]12C[C@@H](CC(=O)NCc3ccccc3)C(=O)N(Cc3ccccc3)C1=CCC(C)(C)C2	x	3	0	x	x	x	x
Cc1nc2ccccc2c(=O)n1Nc1cccc(Cl)c1	2	-2	-1	0	0	-4	x
CCOC(=O)N1CCC(N(CCN(C)C)C(=S)Nc2cc(Cl)ccc2C)CC1	65*	3	-10	-1	1	-13	36*
CC(=O)c1cn(S(=O)(=O)c2ccccc2)c2ccccc12	-3	-1	1	-2	2	-9	x
O=C(NCCCNC(=O)c1cnccn1)c1ccc(Br)cc1	59*	4	-2	0	0	-1	0
CCN1C(=O)[C@@H]2[C@@H]3CN(S(=O)(=O)c4ccc(C)cc4)[C@@H](c4ccccc4F)[C@@H]3C(=O)C[C@@H]2C1=O	0	1	-2	2	x	x	x
CC(C)c1ccc(N2C(=O)C(Cl)=C(N3CCOCC3)C2=O)cc1	42*	-27	1	0	0	-7	-7
c1ccc(OCc2nnc3n2N=C(c2ccccc2)CS3)cc1	70*	-5	1	-2	2	-5	0
N#Cc1c(N2CCCCC2)nc(N)c2c(N)nc3c(c12)CC(CCl)O3 (stereo not given)	1	-9	0	-8	0	-3	x
CCCC(=O)Nc1cc(-c2nn(C)c(=O)c3ccccc23)ccc1N1CCOCC1	42*	-2	-2	10	0	23	9
CCc1nc2c(OCC3CCCCC3)cccn2c1N(C)C(=O)c1ccccc1F	9	-2	2	-11	x	x	x
COc1ccc([C@H]2C[C@@H](n3cc(COC(=O)c4ccccc4)nn3)[C@H](O)CN2Cc2cccs2)cc1	0	-1	3	-4	x	x	x
Cc1onc(-c2ccccc2)c1C(=O)Nc1nnc(-c2ccncc2)s1	-2	13	1	1	7	-4	x
Cc1cc([N+](=O)[O-])c2[nH]c(C(=O)N/N=C/c3ccccc3C(=O)O)c(-c3ccccc3)c2c1	73*	5	0	1	x	2	24
CCCCCCCCN1C(=O)[C@H](CC(=O)NCc2cccs2)C[C@@]2(C(=O)OC)CC(C)(C)CC=C12	x	5	7	x	x	x	x
CCN1CCN(C(=S)c2ccc(Cl)cc2)CC1	95*	-1	0	1	0	-5	63*
SMILES	STEP block	SUMO1 PPI mod	LMPTP block	DNMT1 block	GRK2 aptamer HTS	Scp-1 inhibitor	STEP inh conf
COc1ccc(NC(=S)N(CCC(C)C)C2CCN(C(C)C)CC2)cc1Cl	98*	1	2	2	0	-6	79*
COc1cc(C(=O)NNC(=O)C2CC=CCC2C(=O)O)cc(OC)c1OC (stereo not given)	119*	3	1	2	2	-5	10
COC(=O)c1ccc(/C=N/Nc2nc3ccccc3[nH]2)cc1	4	-2	0	-3	0	-4	x
COC(=O)C1CC2=C(CCC2=O)N(c2ccccc2)C1=O (stereo not given)	-2	-1	-2	4	x	0	x
Cc1ccc(N=C2NC(=O)/C(=C/c3cccnc3)S2)cc1C	45*	-7	10	0	1	38	15
COc1cccc(NC(=O)Cc2cn(C)c3ccccc23)c1	50*	0	2	-6	6	-7	34
Cc1nn(C)cc1/C=N/NC(=S)Nc1ccccc1	76*	1	1	-2	0	-7	50*
O=C(NCc1ccccc1)C(c1ccc(-c2ccccc2)cc1)n1c(=O)c(-c2ccco2)nc2ccccc21 (stereo not given)	x	7	9	x	x	x	x
CCOC(=O)c1c(NC(=O)OC)sc(C(=O)N(CC)CC)c1C	82*	-3	1	-2	2	-3	52*
O=C(Nc1ccccc1-c1nc2ccccc2s1)C1=COCCO1	58*	-2	51*	13	0	26	16
Cc1ccc(COc2ccc(CNCCCN3CCCCCC3=O)cc2)cc1	75*	2	-3	1	0	1	8
COc1ccc(OCC(=O)Nc2ccc3oc(-c4ccncc4)nc3c2)cc1	49*	-1	4	-2	0	34	11
COC(CNC(=O)c1cn(C)c2ccc(S(=O)(=O)N3CCOCC3)cc2c1=O)OC	0	-3	-2	0	1	-5	x
Cc1cc(C)c(NC(=S)NCC2CCN(C(C)c3ccccc3)C2)c(C)c1 (stereo not given)	95*	1	1	-5	0	-8	83*
NS(=O)(=O)c1ccc(NC(=S)N2CCC(Cc3ccccc3)CC2)cc1	80*	5	3	2	0	-6	31*
N#CC1=C(c2ccccc2)/C(=C/c2ccccc2)OC1=O	4	6	0	19	0	-7	x
CN1CCc2c(sc(/N=C/c3c[nH]c4ccccc34)c2C(N)=O)C1	51*	92*	67*	-41	0	-8	0
CCCCN(CC)Cc1ccc(CNC(=S)Nc2c(C)cc(C)cc2C)o1	85*	2	-1	-1	0	-13	45*
COc1ccc(C2=Nc3ccccc3N(C(=O)c3cnccn3)C2C(=O)NC2CCCC2)cc1 (stereo not given)	x	-18	-1	x	x	x	x
O=C(Nc1ccccc1F)c1csc([C@@H]2C[C@H](O)[C@@H](CO)O2)n1	3	1	-2	-3	x	x	x
COC1=NC(=C(c2ccccc2)c2ccccc2)OC1=O	-1	5	1	1	x	-10	x
CC1(C(=O)Nc2cccc(Oc3ccccc3)c2)CCN1C1Cc2ccccc2C1 (stereo not given)	1	4	2	1	x	x	x
